# Measurements gathered from unrelated publications.
# Lines come from different studies, so protocols differ.
# CA12: Carbonic anhydrase 12 (CA12, Homo sapiens, UniProt O43570)
# ACE: Angiotensin-converting enzyme (ACE, Homo sapiens, UniProt P12821)
# GLP1R: Glucagon-like peptide 1 receptor (GLP1R, Homo sapiens, UniProt P43220)
# DRD3: D(3) dopamine receptor (DRD3, Homo sapiens, UniProt P35462)
# GHSR: Growth hormone secretagogue receptor type 1 (GHSR, Homo sapiens, UniProt Q92847)
Structure (SMILES),target,assay,measurement,result
O=C(Nc1ccc(Br)cc1)Nc1ccc2c(c1)C=CCP(=O)(O)O2,CA12,"enzyme activity, inhibitor, stopped-flow",Ki,> 10 µM
CC(C)C[C@H](NC(=O)[C@@H](N)C(C)C)C(=O)N[C@@H](CO)C(=O)N1CCC[C@H]1C(=O)N[C@@H](CCC(N)=O)C(=O)O,ACE,"enzyme activity, inhibitor, absorbance",IC50,105 µM
CC[C@H](C)[C@H](NC(=O)[C@H](Cc1ccccc1)NC(=O)[C@H](CCC(N)=O)NC(=O)[C@H](CCCNC(=N)N)NC(=O)[C@@H](NC(=O)[C@H](C)NC(=O)[C@H](CCCCN)NC(=O)[C@H](CCCNC(=N)N)NC(=O)[C@H](CCC(=O)O)NC(=O)[C@H](CC(C)C)NC(=O)[C@H](CC(C)C)NC(=O)[C@H](CCC(=O)O)NC(=O)[C@H](CO)NC(=O)[C@H](Cc1c[nH]c2ccccc12)NC(=O)[C@H](CC(C)C)NC(=O)[C@H](CO)NC(=O)[C@@H](NC(=O)[C@H](Cc1ccccc1)NC(=O)[C@H](CCC(=O)O)NC(=O)[C@H](CC(C)C)NC(=O)[C@H](CCC(=O)O)NC(=O)CNC(=O)[C@@H]1CCCN1)[C@@H](C)O)C(C)C)C(=O)N[C@@H](CCC(=O)O)C(=O)N[C@@H](CC(=O)O)C(=O)N[C@@H](CC(C)C)C(=O)N[C@@H](CCCCN)C(=O)N[C@@H](CCCCN)C(=O)O,GLP1R,"calcium signal, antagonist, fluorescence",IC50,0.874 µM
Cc1[nH]c(C)c(S(=O)(=O)Nc2ccc(S(F)(F)(F)(F)F)c(Cl)c2)c1C(=O)N1CCC(F)(F)C1,DRD3,"β-arrestin recruitment, antagonist",IC50,1.1 µM
N#C[Se]Cc1cc(=O)oc2cc(O)ccc12,CA12,"enzyme activity, inhibitor, stopped-flow",Ki,0.0933 µM
CC[C@H](C)[C@H](NC(=O)[C@H](C)NC(=O)[C@H](C)NC(=O)[C@H](CCC(=O)O)NC(=O)[C@H](CCCNC(=N)N)NC(=O)[C@H](C)NC(=O)[C@H](CC(C)C)NC(=O)[C@H](CC(C)C)NC(=O)[C@H](CCCNC(=N)N)NC(=O)[C@H](CCCNC(=N)N)NC(=O)[C@H](C)NC(=O)[C@H](Cc1c[nH]cn1)NC(=O)[C@H](CCC(=O)O)NC(=O)[C@@H]1CCCN1C(=O)[C@H](CO)NC(=O)[C@H](CC(C)C)NC(=O)[C@H](Cc1ccccc1)NC(=O)[C@H](Cc1c[nH]c2ccccc12)NC(=O)[C@H](CO)NC(=O)CN)C(=O)N1CCC[C@H]1C(=O)N1CCC[C@H]1C(=O)N1CCC[C@H]1C(=O)N1CCC[C@H]1C(=O)N[C@H](C(=O)N1CCC[C@H]1C(=O)N1CCC[C@H]1C(=O)N1CCC[C@H]1C(=O)O)C(C)C,GHSR,"calcium signal, agonist, fluorescence",EC50,0.19 µM
CC(C)[C@H](NC(=O)[C@@H](N)CCC(=O)O)C(=O)N[C@@H](CC(N)=O)C(=O)N[C@@H](Cc1ccc(O)cc1)C(=O)N[C@@H](CC(=O)O)C(=O)O,ACE,"enzyme activity, inhibitor",IC50,~1550 µM
Cc1ccc(C(=O)Nc2ccc3c(c2)C=CCP(=O)(O)O3)cc1,CA12,"enzyme activity, inhibitor, stopped-flow",Ki,0.0078 µM
CC[C@H](C)[C@H](NC(=O)[C@H](C)NC(=O)[C@H](C)NC(=O)[C@H](CCC(=O)O)NC(=O)[C@H](CCCNC(=N)N)NC(=O)[C@H](CCC(=O)O)NC(=O)[C@H](CC(C)C)NC(=O)[C@H](CCSC)NC(=O)[C@H](CCCNC(=N)N)NC(=O)[C@H](CCCNC(=N)N)NC(=O)[C@H](CC(C)C)NC(=O)[C@H](Cc1c[nH]cn1)NC(=O)[C@H](CCC(=O)O)NC(=O)[C@@H]1CCCN1C(=O)[C@H](CO)NC(=O)[C@H](CC(C)C)NC(=O)[C@H](Cc1ccccc1)NC(=O)[C@H](Cc1ccc(O)cc1)NC(=O)[C@H](CO)NC(=O)CN)C(=O)N1CCC[C@H]1C(=O)N1CCC[C@H]1C(=O)N1CCC[C@H]1C(=O)N1CCC[C@H]1C(=O)N[C@H](C(=O)N1CCC[C@H]1C(=O)N1CCC[C@H]1C(=O)N[C@@H](CC(C)C)C(=O)O)C(C)C,GHSR,"calcium signal, antagonist, fluorescence",IC50,1.37 µM
O=C(Nc1ccc2c(c1)C=CCP(=O)(O)O2)c1ccc(F)cc1,CA12,"enzyme activity, inhibitor, stopped-flow",Ki,0.004 µM
CCC(CNc1nc(-c2cn3ccnc3cc2C)nc2ccccc12)c1ccccc1 (stereo not drawn),"Sodium-dependent dopamine transporter (SLC6A3, Homo sapiens, UniProt Q01959)","ligand displacement, radioligand",IC50,4.59 µM
CC(C)C[C@H](NC(=O)[C@@H](NC(=O)[C@@H](NC(=O)[C@@H]1CCCN1C(=O)[C@@H](N)CCC(=O)O)C(C)C)[C@@H](C)O)C(=O)O,ACE,"enzyme activity, inhibitor",IC50,~432 µM
CCOC(=O)c1ccc(OC(=O)CCCCCN=C(N)N)cc1,"Kallikrein-2 (Homo sapiens, UniProt P20151)","enzyme activity, inhibitor",IC50,0.426 µM
O=C(Nc1ccc2c(c1)C=CCP(=O)(O)O2)c1ccc(Br)cc1,CA12,"enzyme activity, inhibitor, stopped-flow",Ki,0.0844 µM
CC(C)C[C@H](NC(=O)CNC(=O)[C@H](CCCNC(=N)N)NC(=O)[C@H](Cc1c[nH]c2ccccc12)NC(=O)[C@H](Cc1ccccc1)NC(=O)[C@@H]1CCCN1C(=O)CN)C(=O)N[C@@H](CO)C(=O)N[C@@H](CCCNC(=N)N)C(=O)N[C@@H](CCCNC(=N)N)C(=O)N1CCC[C@H]1C(=O)N[C@@H](CC(C)C)C(=O)N[C@@H](CCCNC(=N)N)C(=O)O,GHSR,"calcium signal, antagonist, fluorescence",IC50,3.37 µM
O=C(Nc1ccc2c(c1)C=CCP(=O)(O)O2)c1ccc2ccccc2c1,CA12,"enzyme activity, inhibitor, stopped-flow",Ki,0.0272 µM
Cc1[nH]c(C)c(S(=O)(=O)Nc2ccc(S(F)(F)(F)(F)F)cc2)c1C(=O)N(C)C,DRD3,"β-arrestin recruitment, antagonist",IC50,1.7 µM
CCCCC1CNC2CCc3ccc(OC)cc3C12 (racemic),DRD3,"ligand displacement, radioligand",Ki,5.03 µM
CC(C)C[C@H](NC(=O)[C@H](CCC(=O)O)NC(=O)[C@H](C)NC(=O)[C@@H](NC(=O)[C@H](Cc1ccccc1)NC(=O)[C@H](CC(C)C)NC(=O)[C@H](CCCNC(=N)N)NC(=O)[C@H](C)NC(=O)[C@H](C)NC(=O)[C@H](CCCCN)NC(=O)[C@H](CCC(=O)O)NC(=O)[C@H](CO)NC(=O)[C@H](CC(C)C)NC(=O)[C@H](Cc1ccc(O)cc1)NC(=O)[C@H](CCC(=O)O)NC(=O)[C@H](CC(=O)O)NC(=O)[C@H](CC(C)C)NC(=O)[C@H](CC(C)C)NC(=O)[C@H](CCC(=O)O)NC(=O)[C@@H](NC(=O)[C@H](Cc1ccccc1)NC(=O)[C@H](CCC(=O)O)NC(=O)[C@H](CCC(=O)O)NC(=O)[C@H](CCC(=O)O)NC(=O)[C@H](C)NC(=O)[C@@H](N)CO)[C@@H](C)O)C(C)C)C(=O)N[C@@H](CCCCN)C(=O)N[C@@H](CCCCN)C(=O)O,GLP1R,"calcium signal, antagonist, fluorescence",IC50,15.7 µM
O=C(Nc1cccc(F)c1)Nc1ccc2c(c1)C=CCP(=O)(O)O2,CA12,"enzyme activity, inhibitor, stopped-flow",Ki,> 10 µM
Cc1[nH]c(C)c(S(=O)(=O)Nc2ccc(S(=O)(=O)F)c(Cl)c2)c1C(=O)N1CCC(F)(F)C1,DRD3,"β-arrestin recruitment, antagonist",IC50,0.93 µM
